SR-BI HDL uptake: mouse SR-BI HDL lipid transfer inhibition; Q61009; AID 488896; 320,000 tested, 0.96% active; inhibition, % at 12.5 µM; ldlA[mSR-BI] CHO cells, DiI-HDL uptake fluorescence, 3 h;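 active = mean replicate inhibition of at least 70% and a set share of replicates each scoring 70 or more; inconclusive = meets just one of the two criteria; inactive = fails both criteria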;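 also: 0% = median of neutral control wells and 100% = median of positive control wells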
Target sequence (Q61009 whole entry, looked up): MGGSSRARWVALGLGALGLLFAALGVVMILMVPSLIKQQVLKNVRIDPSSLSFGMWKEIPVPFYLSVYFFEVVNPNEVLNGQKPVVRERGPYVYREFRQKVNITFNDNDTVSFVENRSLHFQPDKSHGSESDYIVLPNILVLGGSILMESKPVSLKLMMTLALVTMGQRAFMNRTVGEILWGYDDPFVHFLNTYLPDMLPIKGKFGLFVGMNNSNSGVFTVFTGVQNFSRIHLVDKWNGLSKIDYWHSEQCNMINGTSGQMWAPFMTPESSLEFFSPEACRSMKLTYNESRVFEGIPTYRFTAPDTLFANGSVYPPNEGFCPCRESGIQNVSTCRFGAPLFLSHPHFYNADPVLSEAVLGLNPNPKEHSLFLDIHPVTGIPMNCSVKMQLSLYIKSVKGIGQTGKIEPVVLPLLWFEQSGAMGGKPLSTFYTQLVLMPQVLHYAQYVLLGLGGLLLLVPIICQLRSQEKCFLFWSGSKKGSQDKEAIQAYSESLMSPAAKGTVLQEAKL
Bfl-1 A1 inh: inhibitors of the anti-apoptotic protein A1, read as caspase activation; MEF A1-2A-BIM cells, Caspase-Glo 3/7 luminescence, 3 h; percent of clofoctol response, vehicle zero; caspase activation, % (concentration not given with the values); 330,000 tested, 0.066% active; AID 2462;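 active = over half of replicate activation scores above 10%, or exactly half above 10 with the replicate mean above 10; inconclusive = replicate mean below 10 yet half the replicates above 10; inactive = over half of replicates below 10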
TAG inh: reduces triacylglycerol accumulation in H9c2 cells. AID 651582. Nile Red lipid (TAG) fluorescence; cells loaded with 200 µM oleic acid. 230,000 tested, 0.66% active. inhibition, % at 12.5 µM;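 active = pattern-corrected inhibition of lipid staining of at least 50% with the nuclear-stain viability signal not falling by more than 50%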;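 also: 0% = DMSO wells and 100% = triacsin C control wells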
SR-BI uptake up: activators of SR-BI mediated HDL lipid uptake | 320,000 tested, 0.096% active | activation, % at 12.5 µM | CHO ldlA[mSR-BI] cells, DiI-HDL uptake fluorescence, 3 h; 100 = double the neutral-control signal;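 active = mean replicate activation of at least 60% and every replicate at or above 60%; inconclusive = mean or all-replicate condition met, but not both; inactive = mean below 60% and not all replicates reaching 60%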;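 also: 0% = median plate neutral-control signal and 100% = twice that signal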
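material = CHO ldlA[mSR-BI] cells | medium = Ham's F12 with 0.5% BSA, HEPES 25 mM, pH 7.4 | reagent = fluorescent DiI-HDL, 10 µg/mL final | compound dosing = single-point compound dose | incubation = 3 h, 37 °C | measured by = bottom-read fluorescence, 550/595 nm | measure = HDL uptake via cellular fluorescence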
Vif imaging: inhibitors of HIV Vif; HEK293T cells, Vif self-association by quenched fluorescence, imaging, 24 h; inhibition, % at 7.49 µM; 340,000 tested, 0.35% active; in the data active = inhibition above about 50%, passing the limit was not always enough; inconclusive = no clear call, values can overlap the other calls; inactive = below about 31%
The depositor's hits bear a star; ! = not confirmed by another sample. Most compounds without a hit are left out; they make up all but 1.6% or so of the library.

What do the screens show for `CCNC(=S)Nc1cc2oc3ccccc3c2cc1OC`?
SR-BI HDL uptake: 84*; Bfl-1 A1 inh: -1; TAG inh: -2; SR-BI uptake up: -84; Vif imaging: 1

What do the screens show for `C=C1/C=C(\C)[C@](C)(O)C[C@H](O)CC(=O)[C@H](O)[C@@H](O)[C@H](C)C[C@H](C)OC(=O)/C(C)=C/CC/C=C/[C@@H]2O[C@H]2C[C@H](C)C1`?
Bfl-1 A1 inh: 15*

Results for O=S(=O)(NCC(c1ccc2c(c1)OCO2)N1CCOCC1)c1ccccc1 (configuration not stated) ?
SR-BI HDL uptake: -347; Bfl-1 A1 inh: 0; TAG inh: 6; SR-BI uptake up: 347*; Vif imaging: -5

What do the screens show for `COc1ccc(C(=O)Nc2ccc(N3CCCC3)cc2)cc1OC`?
SR-BI HDL uptake: 74*; Bfl-1 A1 inh: -13; SR-BI uptake up: -74; Vif imaging: -2

What do the screens show for `COc1ccc2oc(=N)c(C(=O)Nc3ccccc3Cl)cc2c1`?
SR-BI HDL uptake: 72*; Bfl-1 A1 inh: -6; SR-BI uptake up: -72; Vif imaging: -2

Results for CCOc1ccc2nc(NC(=O)Cc3cccs3)sc2c1 ?
SR-BI HDL uptake: 21; Bfl-1 A1 inh: 0; TAG inh: 64*; SR-BI uptake up: -21; Vif imaging: 2

What do the screens show for `COc1cc(C(=O)NC(=S)Nc2ccc(N3CCCC3)cc2)cc(OC)c1OC`?
SR-BI HDL uptake: 75*; Bfl-1 A1 inh: -1; SR-BI uptake up: -75; Vif imaging: 7

What do the screens show for `O=C(N/C(=C\c1ccc(Br)cc1)C(=O)N1CCOCC1)c1ccc([N+](=O)[O-])cc1`?
Bfl-1 A1 inh: 0; Vif imaging: 12

How did O=[N+]([O-])c1cccc(-c2nc(-c3cccs3)c(-c3cccs3)[nH]2)c1 do in these assays?
SR-BI HDL uptake: 91*; Bfl-1 A1 inh: -1; TAG inh: 25; SR-BI uptake up: -91; Vif imaging: 7

What do the screens show for `Cc1cc(Br)c(OCc2ccc(C(=O)N/N=C3\CC4CC=CC34)cc2)c(Br)c1` (configuration not stated)?
SR-BI HDL uptake: 84*; Bfl-1 A1 inh: 1; SR-BI uptake up: -84; Vif imaging: -4

How did CCC(NS(=O)(=O)c1ccc2c(c1)Cc1cc(S(=O)(=O)NC(CC)C(=O)O)ccc1-2)C(=O)O (configuration not stated) do in these assays?
SR-BI HDL uptake: -12; Bfl-1 A1 inh: 0; TAG inh: 5; SR-BI uptake up: 12; Vif imaging: 2

Results for Cc1cc(C)nc(NC(=NCCc2c[nH]c3ccccc23)NC(=O)c2ccco2)n1 ?
SR-BI HDL uptake: 71*; Bfl-1 A1 inh: 0; TAG inh: -3; SR-BI uptake up: -71; Vif imaging: -5

Results for Cn1cccc1-c1nc2ccc(NC(=O)c3ccc([N+](=O)[O-])cc3)cc2[nH]1 ?
SR-BI HDL uptake: 87*; Bfl-1 A1 inh: 0; SR-BI uptake up: -87; Vif imaging: -6

What do the screens show for `Cc1nc2ccccc2n1S(=O)(=O)c1ccc(Br)cc1`?
SR-BI HDL uptake: -65; Bfl-1 A1 inh: 0; SR-BI uptake up: 65*

What do the screens show for `CC(C)CN(C(=O)COC(=O)c1ccccc1NCc1ccco1)c1c(N)n(Cc2ccccc2)c(=O)[nH]c1=O`?
SR-BI HDL uptake: 27; Bfl-1 A1 inh: 0; TAG inh: -5; SR-BI uptake up: -27; Vif imaging: 7

What do the screens show for `O=C(NC(Cc1ccccc1)C(=O)O)/C(=C/c1ccc([N+](=O)[O-])cc1)NC(=O)c1ccco1` (configuration not stated)?
Bfl-1 A1 inh: 1; Vif imaging: 12

Results for COc1cc(/C=C/C(=O)Nc2cccc(S(=O)(=O)N3CCOCC3)c2)ccc1OCC#N ?
SR-BI HDL uptake: 78*; Bfl-1 A1 inh: 0; TAG inh: -9; SR-BI uptake up: -78; Vif imaging: -1

How did COC(=O)N/N=C/c1ccccc1OCc1ccccc1 do in these assays?
SR-BI HDL uptake: 52; Bfl-1 A1 inh: 0; SR-BI uptake up: -52; Vif imaging: -5

What do the screens show for `O=C(Nc1ccc(NC(=S)NC(=O)c2ccco2)cc1)c1ccc(Br)cc1`?
TAG inh: 9; Vif imaging: 53*

How did COc1cc(OC)nc(Oc2cccc(Cl)c2C)n1 do in these assays?
Bfl-1 A1 inh: 1; TAG inh: 8; Vif imaging: 6

What do the screens show for `COc1cc(/C=N\NC(=O)c2ccc(Cl)cc2)ccc1Oc1ccc([N+](=O)[O-])cn1`?
SR-BI HDL uptake: 79*; Bfl-1 A1 inh: 1; TAG inh: -3; SR-BI uptake up: -79; Vif imaging: -13

How did CC1Cc2cc(/C(O)=C3/C(=O)C(=O)N(CCCn4ccnc4)C3c3cccc([N+](=O)[O-])c3)ccc2O1 (configuration not stated) do in these assays?
SR-BI HDL uptake: -12; Bfl-1 A1 inh: 0; SR-BI uptake up: 12; Vif imaging: -6

Results for C/C(=N\Nc1cc(Cl)nc(C)n1)c1ccccc1 ?
SR-BI HDL uptake: 20; Bfl-1 A1 inh: 0; SR-BI uptake up: -20; Vif imaging: -9

How did Nc1ccc(C(=O)c2ccccc2C(=O)O)cc1Cl do in these assays?
SR-BI HDL uptake: -24; Bfl-1 A1 inh: 1; SR-BI uptake up: 24; Vif imaging: 55*

How did N#Cc1ccc(-c2ccccc2)nc1SCC(=O)c1cccc(Cl)c1 do in these assays?
SR-BI HDL uptake: 26; Bfl-1 A1 inh: 0; TAG inh: -13; SR-BI uptake up: -26; Vif imaging: inactive

What do the screens show for `CCOc1cc(/C=C/C(=O)N(CC)CC(=O)NCc2cccs2)cc(Cl)c1OC`?
SR-BI HDL uptake: 49; Bfl-1 A1 inh: 0; TAG inh: 39; SR-BI uptake up: -49; Vif imaging: 5

What do the screens show for `COC(=O)c1cc(C(=O)OC)cc(-n2c(C)cc(C(=O)CC#N)c2C)c1`?
SR-BI HDL uptake: 76*; Bfl-1 A1 inh: 0; SR-BI uptake up: -76; Vif imaging: 2

Results for COc1ccc(C(=O)Nc2nc(CC(=O)NCCc3ccccc3)cs2)cc1 ?
SR-BI HDL uptake: 42; Bfl-1 A1 inh: 0; TAG inh: -36; SR-BI uptake up: -42; Vif imaging: 1

What do the screens show for `COc1ccc(S(=O)(=O)NC(C)c2ccc3c(c2)OCCO3)cc1` (configuration not stated)?
TAG inh: 1; Vif imaging: 0

Results for O=C(Nc1ccc(NC(=S)NC(=O)c2ccco2)cc1)c1ccccc1 ?
SR-BI HDL uptake: 45; Bfl-1 A1 inh: -1; SR-BI uptake up: -45; Vif imaging: 13

How did CC1(C)CC(NC(=O)c2cccc(S(=O)(=O)N(Cc3ccccc3)c3ccccc3)c2)CC(C)(C)N1 do in these assays?
SR-BI HDL uptake: -24; Bfl-1 A1 inh: 0; TAG inh: -5; SR-BI uptake up: 24; Vif imaging: -15
